Paper PMC10764271 (Saudi Pharmaceutical Journal : SPJ, 2023)
Read-outs that look alike come from different tables or passages of the source.

Tests used:
Type in all cases: cell-based, human
MDA-MB-231 = test: MTT cytotoxicity assay, MDA-MB-231
Method in brief: (§1)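 Cells grown in DMEM with 10 % FBS and 1 % antibiotics (100 U/ml penicillin), seeded at 1.0 × 10^4 cells/well and left 24 h at 37 °C, 5 % CO2. Medium replaced; test compound at 5, 10, 25 and 50 μM for 48 h. MTT (5 mg/mL solution) added for 4 h; formazan dissolved in DMSO; A570 read. Triplicates. % viability versus untreated cells; IC50 from dose–response analysis.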

MCF-7 = test: MTT cytotoxicity assay, MCF-7
Method in brief: as §1

MCF-10A = test: MTT cytotoxicity assay, normal breast cell line MCF-10A; conditions: read-out: IC50 Values MCF-10A, 48 h
Method in brief: as §1

[1] = Homo sapiens, MDA-MB-231, 48 h, read-out: IC50 Values MDA-MB-231, MTT, 48 h, ±SD
[2] = Homo sapiens, MCF7, 48 h, read-out: IC50 Values MCF-7, MTT, 48 h, ±SD

SMILES | IC50 (MDA-MB-231; read-out: IC50 Values MDA-MB-231, MTT, 48 h, ±SD) [µM] | IC50 (MCF-7; read-out: IC50 Values MCF-7, MTT, 48 h, ±SD) [µM] | IC50 (MCF-10A; MTT, normal breast cell line, ±SD) [µM] | IC50 (MDA-MB-231; [1]) [µM] | IC50 (MCF-7; [2]) [µM] | IC50 (MCF-10A; Homo sapiens, MCF-10A) [µM]
N.N.[Cl][Pt][Cl] [Cisplatin, reference compound] | 27 ± 0.8 | 24.1 ± 0.8 | 64.6 ± 0.5 | – | – | –
Oc1ccccc1C=Nc1cccnc1NCc1ccccc1 [H2L^1, 2-((2-(benzylamino)pyridin-3-ylimino)methyl)phenol] | – | – | – | 75 ± 0.2 | 70.9 ± 0.4 | > 100
Oc1ccc(Br)cc1C=Nc1cccnc1NCc1ccccc1 [H2L^2, 2-((2-(benzylamino)pyridin-3-ylimino)methyl)-4-bromophenol] | – | – | – | 81.6 ± 0.6 | 81.6 ± 0.6 | > 100
Oc1ccc2ccccc2c1C=Nc1cccnc1NCc1ccccc1 [H2L^3, 1-((2-(benzylamino)pyridin-3-ylimino)methyl)naphthalen-2-ol] | – | – | – | 87.01 ± 0.3 | 112.4 ± 0.6 | > 100
CCN(CC)c1ccc(C=Nc2cccnc2NCc2ccccc2)c(O)c1 [H2L^4, 2-((2-(benzylamino)pyridin-3-ylimino)methyl) −5-(diethylamino)phenol] | – | – | – | 81.1 ± 0.2 | 104.6 ± 0.2 | > 100
Oc1ccc(Br)cc1C=Nc1cccnc1NC1CCCCC1 [H2L^5, 4-bromo-2-((2-(cyclohexylamino)pyridin-3-ylimino)methyl)phenol] | – | – | – | 82.2 ± 0.6 | 88.81 ± 0.81 | > 100
CCN(CC)c1ccc(C=Nc2cccnc2NC2CCCCC2)c(O)c1 [H2L^6, 2-((2-(cyclohexylamino)pyridin-3-ylimino)methyl)-5-(diethylamino)phenol] | – | – | – | 96 ± 0.4 | 99.6 ± 0.41 | > 100
Cc1ccccc1Nc1ncccc1N=Cc1cc(Br)ccc1O [H2L^7, 2-((2-(o-toluidino)pyridin-3-ylimino)methyl)-4-bromophenol] | – | – | – | 85.1 ± 0.4 | 88.3 ± 0.51 | > 100
CCN(CC)c1ccc(C=Nc2cccnc2Nc2ccccc2C)c(O)c1 [H2L^8, 2-((2-(o-toluidino)pyridin-3-ylimino)methyl)-5-(diethylamino)phenol] | – | – | – | 83.6 ± 0.3 | 88.3 ± 0.3 | > 100
O=[N+]([O-])c1cccnc1NCc1ccccc1 [compound 1, N-benzyl-3-nitropyridin-2-amine] | – | – | – | 110 ± 0.4 | 122 ± 0.8 | > 100
O=[N+]([O-])c1cccnc1NC1CCCCC1 [compound 2, N-cyclohexyl-3-nitropyridin-2-amine] | – | – | – | 110.2 ± 0.3 | 118 ± 0.3 | > 100
Cc1ccccc1Nc1ncccc1[N+](=O)[O-] [compound 3, 3-nitro-N-o-tolylpyridin-2-amine] | – | – | – | 112 ± 0.41 | 120 ± 0.3 | > 100
Nc1cccnc1NCc1ccccc1 [compound 4, N^2-benzylpyridine-2,3-diamine] | – | – | – | 108 ± 0.2 | 109 ± 0.6 | > 100
Nc1cccnc1NC1CCCCC1 [compound 5, N^2-cyclohexylpyridine-2,3-diamine] | – | – | – | 109 ± 0.8 | 112 ± 0.41 | > 100
Cc1ccccc1Nc1ncccc1N [compound 6, N^2-o-tolylpyridine-2,3-diamine] | – | – | – | 108 ± 0.2 | 112 ± 0.2 | > 100
